# Measured values reported in ChEMBL document CHEMBL1138201, “Development and characterization of biphenylsulfonamides as novel inhibitors of bone resorption” (J Med Chem, 2006).
# The source made the active and inactive calls. No cut-off for these calls is given here.
# Tests used:
# J774 = assay: Inhibition of mouse J774 cell survival by alamar blue viability assay; assay type: functional, cell-based
# Procedure, shortened: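 J774 cells were seeded at 10⁴ per well in […] with 10% FCS and penicillin/streptomycin and grown overnight. Compounds were then added for 48 h. Alamar Blue was added for a further 3 h and viability was read as fluorescence (ex 530, em 590 nm). There were at least three independent experiments, n = 5 each, and IC₅₀ was fitted.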
# Hepatocyte = assay: Effect on apoptosis of hepatocyte; assay type: functional, cell-based; details: Homo sapiens
# Osteoclast [1] = assay: Inhibition of mouse osteoclast survival; assay type: functional, cell-based
# Procedure, shortened: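 Mouse bone marrow from femora and tibiae was grown 3 days with 100 ng/mL M-CSF. Adherent cells were seeded on dentine slices (4 × 10⁴ cells/mL) with 100 ng/mL RANKL and 25 ng/mL M-CSF for 7 days. Compounds were present for 72 h from day 4. TRAcP-positive cells with ≥3 nuclei were counted as % of vehicle. Three experiments, n = 5 each.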
# Osteoblast = assay: Effect on apoptosis of osteoblast; assay type: functional, cell-based; details: Homo sapiens
# Macrophage = assay: Apoptosis of macrophage at 5 to 20 uM; assay type: functional, cell-based; details: Homo sapiens
# Osteoclast [2] = assay: Apoptosis of osteoclast at 5 to 20 uM; assay type: functional, cell-based; details: Homo sapiens
# Homo sapiens [3] = organism: Homo sapiens; assay: Inhibition of TNF-alpha-activated NF-kappaB
# Homo sapiens [4] = organism: Homo sapiens; assay: Inhibition of RANKL-activated NF-kappaB
# Mus musculus = assay: Inhibition of ovariectomy-induced bone loss in C57/BL6 mouse at 5 mg/kg/day, ip; assay type: functional, organism-based
# Procedure, shortened: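 Nine-week-old female C57/BL6 mice were ovariectomized or sham-operated. Starting 2 days after surgery, they received 5 (mg/kg)/day intraperitoneally in corn oil for 21 days; controls received oil alone. The study ended on day 23. Bone at the right tibial metaphysis was measured by µCT at 5 µm resolution over 200 slices distal to the growth plate. Results are % change from sham, ±SEM, n = 6.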
Structure (SMILES),IC50 (J774) [µM],also measured
O=[N+]([O-])c1ccccc1-c1ccc(S(=O)(=O)NCCCCO)cc1,2,–
O=S(=O)(NCCCCO)c1cccc(-c2ccc(C(F)(F)F)cc2)c1,> 50,–
O=S(=O)(NCCCCO)c1ccc(-c2ccc(F)cc2F)c(C(F)(F)F)c1,0.7,–
CSc1ccc(-c2ccc(S(=O)(=O)NCCCCO)cc2)cc1,35,–
O=S(=O)(NCCCCCO)c1ccc(-c2ccc(-c3ccccc3)cc2)cc1,33,–
O=S(=O)(NCCCCO)c1ccc(-c2ccc(C(F)(F)F)cc2)c(F)c1,5.5,–
O=[N+]([O-])c1cccc(-c2ccc(S(=O)(=O)NCCCCO)cc2)c1,33,–
CN(C)c1ccc(-c2ccc(S(=O)(=O)NCCCCCO)cc2)cc1,32,–
O=S(=O)(NCCCCCO)c1ccc(-c2ccccc2)cc1,18,–
Nc1ccccc1-c1ccc(S(=O)(=O)NCCCCO)cc1,24,–
Cc1ccc(-c2ccc(S(=O)(=O)NCCCCCO)cc2)cc1,13,–
O=S(=O)(NCCCCCO)c1ccc(-c2ccc(F)cc2F)cc1,4.5,–
CC(=O)c1ccc(-c2ccc(S(=O)(=O)NCCCCCO)cc2)cc1,11,–
O=S(=O)(NCCCCO)c1ccc(-c2ccc(C(F)(F)F)cc2)cc1,5,–
Cc1cc(S(=O)(=O)NCCCCO)ccc1-c1ccc(F)cc1,2.5,–
O=S(=O)(NCCCCCO)c1ccc(-c2ccc(Cl)cc2Cl)cc1,2.5,–
N#Cc1ccc(-c2ccc(S(=O)(=O)NCCCCCO)cc2)cc1,12,–
Cc1cccc(-c2ccc(S(=O)(=O)NCCCCO)cc2)c1,28,–
O=S(=O)(NCCCCO)c1ccc(-c2ccc(OC(F)(F)F)cc2)cc1,8,–
O=S(=O)(NCCCCO)c1ccc(-c2ccc(Br)cc2F)cc1,3,–

Structure (SMILES),IC50 (J774) [µM],also measured
O=S(=O)(NCCCCO)c1ccc(-c2ccccc2C(F)(F)F)cc1,6,–
O=S(=O)(NCCCCCO)c1ccc(-c2ccc(F)c(F)c2)cc1,16,–
O=C(OCCCCO)c1ccc(-c2ccccc2)cc1,–,IC50 (Hepatocyte): > 200 µM; IC50 (Osteoclast [1]): 9 µM; IC50 (Osteoblast): > 100 µM; Activity (Macrophage): Active; Activity (Osteoclast [2]): Active; Activity (Homo sapiens [3]): Active; Activity (Homo sapiens [4]): Active
O=S(=O)(NCCCCO)c1ccc(-c2ccc(F)cc2)cc1,8,–
O=S(=O)(NCCCCO)c1ccc(-c2ccccc2I)cc1,5.5,–
O=S(=O)(NCCCCO)c1ccccc1-c1ccc(F)cc1,> 50,–
O=S(=O)(NCCCCO)c1ccc(-c2ccc(Br)cc2)cc1,8,–
O=S(=O)(NCCCCO)c1ccc(-c2ccccc2)cc1C(F)(F)F,4.5,–
O=S(=O)(NCCCCCO)c1ccc(-c2ccc(O)cc2)cc1,21,–
O=S(=O)(NCCCCCCO)c1ccc(-c2ccccc2)cc1,13,–
O=S(=O)(NCCCCO)c1ccc(-c2ccccc2)cc1,18,IC50 (Osteoclast [1]): 8 µM; Activity (Homo sapiens [3]): Active; Activity (Homo sapiens [4]): Active
O=S(=O)(NCCCCO)c1ccc(-c2ccc(C(F)(F)F)cc2)cc1F,5,–
O=C(O)c1ccc(-c2ccc(S(=O)(=O)NCCCCCO)cc2)cc1,33,–
O=S(=O)(NCCCCCO)c1ccc(-c2ccc(C(F)(F)F)cc2C(F)(F)F)cc1,2,–
Cc1cc(S(=O)(=O)NCCCCO)ccc1-c1ccc(F)cc1F,0.8,IC50 (Osteoclast [1]): 0.15 µM; Activity (Mus musculus): Active; Activity (Homo sapiens [3]): Active; Activity (Homo sapiens [4]): Active
COc1ccccc1-c1ccc(S(=O)(=O)NCCCCCO)cc1,31,–
O=S(=O)(NCCCO)c1ccc(-c2ccccc2)cc1,> 50,–
O=S(=O)(NCCCCCO)c1ccc(-c2ccc(Br)cc2)cc1,9,–
COc1cc(S(=O)(=O)NCCCCCO)ccc1-c1ccc(F)cc1F,33,–
